Active and inactive are the calls of the source. The rule behind the calls is not given here.
Tests used:
Homo sapiens = species: Homo sapiens; experiment: Binding affinity to GABA receptor (unknown origin) assessed as equilibrium binding constant by schild plot analysis; details: filed as antagonist
[1] = molecular target: T1, GABA A receptor alpha-2/beta-2/gamma-2 (Homo sapiens, UniProt P18507+P47869+P47870); experiment: Antagonist activity at human alpha2beta2gamma2 GABAA receptor expressed in HEK cells by FMP assay; assay type: cell-based
T1 sequence (P47870 whole entry): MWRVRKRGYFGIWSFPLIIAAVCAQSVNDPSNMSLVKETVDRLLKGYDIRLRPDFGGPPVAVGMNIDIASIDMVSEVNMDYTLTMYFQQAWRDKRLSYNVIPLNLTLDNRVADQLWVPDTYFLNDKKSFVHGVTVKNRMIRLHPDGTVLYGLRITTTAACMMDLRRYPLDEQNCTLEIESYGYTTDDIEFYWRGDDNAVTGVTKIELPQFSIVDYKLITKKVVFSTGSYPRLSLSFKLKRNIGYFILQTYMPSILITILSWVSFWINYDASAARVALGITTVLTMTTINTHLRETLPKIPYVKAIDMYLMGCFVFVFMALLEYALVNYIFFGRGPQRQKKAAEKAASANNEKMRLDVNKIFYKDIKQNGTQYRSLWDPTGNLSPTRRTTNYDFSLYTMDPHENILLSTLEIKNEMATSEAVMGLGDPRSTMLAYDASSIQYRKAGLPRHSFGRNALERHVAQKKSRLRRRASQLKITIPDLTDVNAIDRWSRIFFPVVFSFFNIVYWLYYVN
T1 sequence (P18507 whole entry): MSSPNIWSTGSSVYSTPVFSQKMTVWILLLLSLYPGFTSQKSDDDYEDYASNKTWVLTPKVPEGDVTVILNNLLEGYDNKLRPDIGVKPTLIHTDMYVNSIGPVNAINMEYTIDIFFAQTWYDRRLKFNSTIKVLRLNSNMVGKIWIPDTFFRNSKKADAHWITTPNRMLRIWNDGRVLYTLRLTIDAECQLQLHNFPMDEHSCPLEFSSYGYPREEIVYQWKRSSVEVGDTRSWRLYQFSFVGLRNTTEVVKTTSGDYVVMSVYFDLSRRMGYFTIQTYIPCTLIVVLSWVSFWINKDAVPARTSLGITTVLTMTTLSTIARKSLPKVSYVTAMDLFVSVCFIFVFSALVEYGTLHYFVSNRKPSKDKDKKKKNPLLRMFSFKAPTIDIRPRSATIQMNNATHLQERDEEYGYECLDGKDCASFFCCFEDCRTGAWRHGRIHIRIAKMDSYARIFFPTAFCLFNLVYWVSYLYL
T1 sequence (P47869 whole entry): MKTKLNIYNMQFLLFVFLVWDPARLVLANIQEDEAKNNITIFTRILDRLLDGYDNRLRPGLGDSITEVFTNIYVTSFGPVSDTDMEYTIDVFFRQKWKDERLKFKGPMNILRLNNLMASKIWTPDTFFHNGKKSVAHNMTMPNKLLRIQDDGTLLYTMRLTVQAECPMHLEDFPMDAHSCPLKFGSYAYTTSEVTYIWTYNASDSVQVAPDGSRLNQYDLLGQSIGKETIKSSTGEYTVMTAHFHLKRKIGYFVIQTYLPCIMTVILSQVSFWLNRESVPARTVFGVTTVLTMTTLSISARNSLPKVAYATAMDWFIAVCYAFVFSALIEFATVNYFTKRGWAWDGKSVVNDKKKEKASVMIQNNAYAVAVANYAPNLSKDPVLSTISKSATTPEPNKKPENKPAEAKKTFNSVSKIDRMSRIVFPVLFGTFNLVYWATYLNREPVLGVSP
Summary of the method: (§1)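 Human αβγ2 receptors in HEK293 cells: α1β2γ2 stably expressed, other αβγ2 subtypes transiently transfected into HEK293 Flp-In background cells (α:β:γ 1:1:2). FLIPR membrane potential assay with ΔRFU baseline to peak/plateau and GABA EC80 as agonist. IC50 from a four-parameter fit, at least three independent experiments.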

[2] = system: GABAA receptor α4β2δ (human); experiment: Antagonist activity at recombinant human alpha4beta2delta GABAA receptor expressed in HEK293 Flp-In cells by FMP assay
[3] = molecular target: T2, GABA A receptor alpha-3/beta-2/gamma-2 (Homo sapiens, UniProt P18507+P34903+P47870); experiment: Antagonist activity at human alpha3beta2gamma2 GABAA receptor expressed in HEK293 cells by FMP assay; assay type: cell-based; summary of the method: as §1
T2 sequence (P47870 whole entry): T1 sequence (P47870 whole entry)
T2 sequence (P18507 whole entry): T1 sequence (P18507 whole entry)
T2 sequence (P34903 whole entry): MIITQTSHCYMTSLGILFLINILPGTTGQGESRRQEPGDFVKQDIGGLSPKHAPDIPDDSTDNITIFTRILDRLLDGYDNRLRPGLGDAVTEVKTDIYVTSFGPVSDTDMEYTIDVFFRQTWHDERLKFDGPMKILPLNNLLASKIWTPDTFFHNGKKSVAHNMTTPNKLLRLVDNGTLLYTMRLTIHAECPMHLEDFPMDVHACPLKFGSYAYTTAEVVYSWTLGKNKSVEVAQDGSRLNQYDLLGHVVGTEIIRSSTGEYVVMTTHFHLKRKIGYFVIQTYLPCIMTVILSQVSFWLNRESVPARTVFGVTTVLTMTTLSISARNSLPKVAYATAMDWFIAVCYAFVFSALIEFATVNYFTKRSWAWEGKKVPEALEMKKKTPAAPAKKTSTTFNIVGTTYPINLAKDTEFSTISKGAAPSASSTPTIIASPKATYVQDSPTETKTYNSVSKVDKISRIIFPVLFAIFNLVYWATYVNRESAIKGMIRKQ

[4] = molecular target: T1, GABA A receptor alpha-2/beta-2/gamma-2; experiment: Antagonist activity at human alpha2beta2gamma2 GABAA receptor expressed in HEK293 cells by FMP assay; assay type: cell-based; summary of the method: as §1
CD8-positive T cell = experiment: Induction of cell proliferation of mouse CD8-positive T cells at 50 uM measured after 48 hrs in presence of alprazolam by flow cytometry analysis relative to control; assay type: functional, cell-based
Summary of the method: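 Splenocytes from female BALB/c mice were CFSE-stained (5 μM) and stimulated with soluble anti-CD3 145.2C11 (33 ng/mL) plus alprazolam 100 μM, with test compound at 50 μM, for 48 h. CD4+/CD8+ proliferation was measured by CFSE dilution on flow cytometry, at least six independent experiments.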

[5] = Apparent permeability of compound across basolateral to apical side in MDCK cells; assay type: ADME, cell-based, Canis lupus familiaris; details: dog
Summary of the method: (§2)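 MDR1-transfected MDCK monolayers, 0.5 μM test compound added apically or basally. Bidirectional apparent permeability measured in triplicate. Efflux ratio is B→A permeability divided by A→B permeability.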

[6] = Receptor occupancy at human GABA receptor
[7] = Apparent permeability of compound across apical to basolateral side in MDCK cells; assay type: ADME, cell-based, Canis lupus familiaris; details: dog; summary of the method: as §2
[8] = system: CD4-positive T cell (mouse); experiment: Induction of cell proliferation of mouse CD4+ve Th cells at 50 uM measured after 48 hrs in presence of alprazolam by flow cytometry analysis relative to control
[9] = Homo sapiens, Flp-In-293, read-out: pIC50 (converted)

Compound: O=C(Nc1cccc(C(=O)N2CCC3(CCNCC3)CC2)c1)c1cccs1
- Kb (Homo sapiens): 6.9 nM
- IC50 [1]: 320 nM
- IC50 ([1]; read-out: pIC50 (converted)): 324 nM
- IC50 [2, 9]: 67.6 nM
- IC50 ([2]; flp-in-293): 68 nM

Compound: Cc1ccc(C(=O)N2CCC3(CCNCC3)CC2)cc1
- IC50 [3]: 3570 nM
- IC50 ([3]; read-out: pIC50 (converted)): 3240 nM
- IC50 [4]: 25300 nM
- IC50 ([4]; read-out: pIC50 (converted)): 25100 nM

Compound: CC(=O)Nc1cccc(C(=O)N2CCC3(CCNCC3)CC2)c1
- IC50 [1]: 2960 nM
- IC50 ([1]; read-out: pIC50 (converted)): 2950 nM
- IC50 [2, 9]: 363 nM
- IC50 ([2]; flp-in-293): 360 nM

Compound: Cc1cccc(C(=O)N2CCC3(CCNCC3)CC2)c1
- Activity (CD8-positive T cell): Active
- Papp B→A [5]: 15 ×10⁻⁶ cm/s
- IC50 [3]: 560 nM
- IC50 ([3]; read-out: pIC50 (converted)): 501 nM
- pIC50 [6]: 7.152
- IC50 [4]: 7560 nM
- IC50 ([4]; read-out: pIC50 (converted)): 7410 nM
- Papp A→B [7]: 1.3 ×10⁻⁶ cm/s
- Activity [8]: Active
